Assay results pooled from the literature.
Each line is one published result; the experiments were not run side by side.
Target: Muscarinic acetylcholine receptor M1 (CHRM1, Homo sapiens, UniProt P11229)
Tested at: 10 µM
Sequence (P11229 1-460, as in one of the studies): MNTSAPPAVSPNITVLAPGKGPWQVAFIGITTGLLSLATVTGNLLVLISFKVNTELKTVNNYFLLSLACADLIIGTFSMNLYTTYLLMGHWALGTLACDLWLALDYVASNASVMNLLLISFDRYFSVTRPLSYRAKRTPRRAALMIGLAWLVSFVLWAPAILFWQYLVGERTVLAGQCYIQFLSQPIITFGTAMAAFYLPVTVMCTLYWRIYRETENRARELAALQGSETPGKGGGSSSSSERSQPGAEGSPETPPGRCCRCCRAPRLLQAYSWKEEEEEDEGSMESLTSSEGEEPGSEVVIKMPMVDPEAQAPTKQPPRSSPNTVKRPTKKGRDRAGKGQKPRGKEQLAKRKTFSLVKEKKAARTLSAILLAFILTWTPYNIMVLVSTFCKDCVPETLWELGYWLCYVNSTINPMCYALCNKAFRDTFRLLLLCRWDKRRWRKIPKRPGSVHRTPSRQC

| Compound | effect on | technique | inhibition [%] |
| --- | --- | --- | --- |
| CCN(Cc1ccccc1C(F)(F)F)C(=O)C1CCN(S(=O)(=O)c2ccc3[nH]ncc3c2)CC1 | ligand displacement | radioligand | 1 |
| O=C(c1ccc(Cl)cc1)N(Cc1ccccc1)C1CCCCC1 | cell-free assay |  | -25.8 |
| O=C1N=C(N2CCCCN2)S/C1=C\c1ccc(F)cc1O | ligand displacement | radioligand | < 10 |
| N#Cc1cc(Cn2c(N3CCCC3)nc3ccccc32)ccc1F | ligand displacement |  | -15.5 |
| Oc1cccc(Nc2nc(-c3ccc(F)cc3F)cs2)c1 | cell-free assay |  | -66 |
| O=C(Nc1ccc(S(=O)(=O)N2CCC(Cl)CC2)cc1)c1ccc([N+](=O)[O-])o1 | ligand displacement | radioligand | 2 |
| CCN(CC)c1ccc(C2Nc3ccc(C(=O)c4ccccc4)cc3NC3=C2C(=O)CC(C)(C)C3)cc1 (centres unmarked) | ligand displacement | radioligand | -4 |
| CCCNc1nc2ccccc2n1Cc1ccc(Cl)cc1 | ligand displacement |  | -16.1 |
